Data on 19 compounds can be found in PubChem BioAssay AID624102 (Broad Institute, 2012).

The source made the active and inactive calls.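 How the source made its calls: active means fitted curve reaches a 35% signal drop at a concentration no higher than twice the top valid dose, in duplicate at both wavelengths; inactive means the rest, including activity in the opposite direction.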

The nature of this test: P. aeruginosa growth delay under iron chelation, dose response, whole organism, absorbance 405 nm, EDDHA, dry powder, set 8 (AID 624102). As to conditions: P. aeruginosa with EDDHA, growth/pyoverdine A405, 24-30 h; series mostly up to 120 µM. The procedure, abridged: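 Material – P. aeruginosa ATCC 15692 cells · Amount – final OD600 0.0000005 bacteria · Buffer or medium – succinate M9 medium, pH 7.0, with 2 µM EDDHA iron chelator · Incubation – 24-30 h exposure, 37 °C · Signal – absorbance at 405 nm reflecting pyoverdine production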
For `CCCCC(C#N)c1ccc(Cl)cn1` (centres undefined), the result was inactive.
On to `N#Cc1cccc(C(C#N)c2ccc(F)cc2)n1` (centres undefined), for which the compound was called inactive.
On to `COCCOCCC(C#N)c1ccc(F)cc1` (centres undefined), for which the outcome was inactive.
In the case of `COCCOCCC(C#N)c1ccc(Cl)cc1` (centres undefined), the compound was classed as inactive.
On to `COCCC(C#N)c1ccc(Cl)cc1` (centres undefined), for which the compound was classed as inactive.
For the compound `N#CC(c1ccc(C(F)(F)F)c(Cl)n1)c1ccccc1OC(F)(F)F` (centres undefined), the compound was classed as inactive.
`CCCCC(C#N)c1ccc(F)cc1` (centres undefined): the compound was called inactive.
For `N#CC(c1ccc(F)cc1)c1cccc(Cl)n1` (centres undefined), the compound was classed as inactive.
As for `N#CC(c1ccc(Cl)cc1)c1ccccn1` (centres undefined), the result was inactive.
Turning to `Clc1ccc(C(c2cccc(Cl)n2)c2nn[nH]n2)cc1` (centres undefined), the result was inactive.
On to `CCCCC(C#N)c1ccc(Cl)cc1` (centres undefined), for which the result was inactive.
As to `N#CC(c1ccc(Cl)cc1)N1CCCC1` (centres undefined), the outcome was inactive.
In the case of `CCCCC(C#N)c1ccccn1` (centres undefined) it was “inactive”.
Consider `CCCCC(c1ccc(Cl)cc1)c1nn[nH]n1` (centres undefined), for which the outcome was inactive.
In the case of `COCCNC(C#N)c1ccc(Cl)cc1` (centres undefined) it was “inactive”.
Consider `COCCC(C#N)c1ccc(F)cc1` (centres undefined), for which the compound was classed as inactive.
As to `N#CC1c2ccc(Cl)cc2CCc2cccnc21` (centres undefined), the compound was classed as inactive.
With `CCCCC(C#N)c1ccc(F)cn1` (centres undefined), the compound was called inactive.
In the case of `CN(C)CCCC(C#N)c1ccc(F)cc1` (centres undefined) it was “inactive”.
